Shown are actives, neighbours in structure and some others; about 4.2% of the full set was active somewhere.
TAAR1 antagonist – human TAAR1 antagonists, primary screen, Fluo-8 calcium fluorescence, CHO RD-HGA16 cells; 360,000 tested, 1.5% active; antagonist; inhibition, % at 3 µM; Trace amine-associated receptor 1 (Homo sapiens), Q96RJ0;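 active = inhibition above a per-plate cutoff, the mean inhibition of test compounds on that plate plus 3 SD, cut at about 49% in these data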;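 also: 0% = DMSO plus EC80 beta-PEA response and 100% = DMSO alone without agonist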
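Material: CHO RD-HGA16 cells bearing hTAAR1; compound dosing: one-point dosing, 3 µM nominal final; schedule: dye loading 75 min at 37 °C, then 30 min room temperature; measured by: calcium fluorescence with Fluo-8; control set: vehicle and agonist controls; replication: n of 1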
OX1R antag-1 – antagonists of human orexin 1 receptor (OX1R); Orexin/Hypocretin receptor type 1 (Homo sapiens), O43613; OX1R-expressing cells, FRET antagonist read-out; inhibition, % at 6.6 µM; 330,000 tested, 1.8% active; in the data active = inhibition mostly above about 38%, no sharp cut-off; inactive = mostly below about 40%;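 also: 0% = agonist challenge alone and 100% = reference antagonist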
Target sequence (O43613 whole entry, looked up): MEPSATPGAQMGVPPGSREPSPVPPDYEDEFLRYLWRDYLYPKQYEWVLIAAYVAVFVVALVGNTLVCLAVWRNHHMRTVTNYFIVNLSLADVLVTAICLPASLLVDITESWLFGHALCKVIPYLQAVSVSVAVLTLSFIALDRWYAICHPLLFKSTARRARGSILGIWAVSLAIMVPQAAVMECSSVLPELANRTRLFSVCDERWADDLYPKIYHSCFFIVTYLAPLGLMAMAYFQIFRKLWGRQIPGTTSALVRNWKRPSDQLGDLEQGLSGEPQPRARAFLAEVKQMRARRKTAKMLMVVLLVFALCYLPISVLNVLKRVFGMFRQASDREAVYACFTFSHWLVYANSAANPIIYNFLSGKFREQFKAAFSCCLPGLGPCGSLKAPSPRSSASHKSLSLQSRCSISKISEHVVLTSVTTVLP
GalR3 antagonist – GalR3 antagonists in HEK293 cells, primary screen, cell-based, fluorescence readout; Galanin receptor type 3 (Homo sapiens), O60755; HEK293 GalR3-CNG cAMP membrane potential fluorescence; galR3 body fused to GalR1 C-terminus; inhibition, % at 3 µM; 360,000 tested, 0.44% active;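 active = inhibition above the screen-wide average plus 3 SD, cut at about 13% in these data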;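 also: forskolin and galanin both at EC90 stimulate the cells; cAMP rise reported by CNG channel membrane potential dye signal; 0% = forskolin plus galanin with DMSO and 100% = forskolin alone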
TAAR1 agonist – human TAAR1 agonists, primary screen, Fluo-8 calcium fluorescence, CHO RD-HGA16 cells. 360,000 tested, 0.99% active. activation, % at 3 µM. vehicle wells 0%, saturating PEA agonist 100%. Trace amine-associated receptor 1 (Homo sapiens), Q96RJ0;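 active = activation above the mean activation of all test compounds in the run plus 3 SD, cut at about 38% in these data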
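Assay system – CHO-derived RD-HGA16 cells with stable Gα16 and human TAAR1 · Compound dosing – one-point dosing at 3 µM (nominal) · Incubation – 17-24 h seeding, 75 min 37 °C dye, 30 min RT · Measured by – kinetic Fluo-8 calcium fluorescence · Control set – DMSO vehicle as 0%, PEA at EC100 as 100% · Repeats – single well for each compound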
CHO parental Ca – ATP-evoked calcium signal inhibitors, parental CHO, primary screen, counter-screen for OX1R antagonist project, cell-based, fluorescence, Fluo-8 calcium dye; parental CHO-K1, ATP-induced calcium, Fluo-8 fluorescence; inhibition, % at 5.6 µM; 330,000 tested, 0.63% active;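 active = inhibition above that plate's mean sample inhibition plus 3 SD, cut at about 26% in these data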;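 also: 0% = ATP-challenged DMSO wells and 100% = DMSO wells without ATP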
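Material: parental CHO cells / Compound: single nominal dose of 5.6 µM per compound / Signal: Fluo-8 fluorescence / Replicates: singlicate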
OX1R antag-2 – OX1R (HCRTR1) antagonists, primary screen, fluorescence, CHO/OX1R cells, Fluo-8 calcium, orexin A; 330,000 tested, 0.43% active; AID 434989, 2010; Orexin/Hypocretin receptor type 1 (Homo sapiens), O43613; inhibition, % at 5 µM; Fluo-8 calcium fluorescence;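 active = inhibition above its plate's threshold, mean inhibition of all tested compounds on the plate plus 3 SD, cut at about 37% in these data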;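 also: 0% = orexin A challenge wells and 100% = SB-334867-A antagonist wells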
* hit, by the source's call; nt = not tested or not shown; ! = not active in a repeat.

SMILES | TAAR1 antagonist | OX1R antag-1 | GalR3 antagonist | TAAR1 agonist | CHO parental Ca | OX1R antag-2
COc1ccc(-n2c(C)cc(/C=N/Nc3nc(N4CCOCC4)nc(N4CCOCC4)n3)c2C)cc1 | 50* | 12 | 2 | 14 | -20 | -19
COc1ccccc1CNC(=O)CCNS(=O)(=O)c1cccc2nsnc12 | -1 | 33 | -4 | 6 | -11 | -1
O=C(CN1CCCCCC1)Nc1cc([N+](=O)[O-])ccc1Cl | 2 | 62* | -7 | 2 | 4 | 5
COc1ccc(NC(=O)N(C)C[C@H]2Oc3c(NC(=O)Nc4ccc(C(F)(F)F)cc4)cccc3C(=O)N([C@H](C)CO)C[C@@H]2C)cc1 | 73* | 20 | -6 | 31 | -6 | 12
CCN(CC)C(=O)c1ccc2nc(-c3ccccc3)c(-c3ccccc3)nc2c1 | -9 | 23 | -6 | 10 | -8 | -37
Cc1ccc(CN2CCN(CCCn3cnc4c(OCc5ccccc5)ncnc43)CC2)cc1 | 11 | nt | -3 | 2 | nt | nt
O=C(Nc1nc(-c2cccs2)c(C(=O)C(F)(F)F)s1)c1ccccc1 | 34 | 60* | 0 | 0 | -6 | -26
CC(=O)c1ccc(OCCCC(=O)OCC(=O)Nc2c(C)nn(-c3ccccc3)c2C)cc1 | 15 | 2 | -5 | 8 | -17 | -13
Cc1cccc(NC(=S)NC(=O)CCc2ccccc2)c1 | -4 | -1 | -2 | 4 | -37 | -40
CCCCCc1c(-c2ccccc2)ncn1CCc1ccccc1OC | 7 | nt | -10 | 13 | nt | nt
c1ccc(COc2ccc(-c3cc4nc(NCCOc5ccccc5)ccn4n3)cc2)cc1 | 22 | nt | -6 | 0 | nt | nt
Cc1ccc(NC(=O)c2nc[nH]c2C(=O)N2CCC(C)CC2)cc1 | 6 | 24 | -3 | 3 | 7 | -7
CC(OC(=O)c1ccccc1Nc1ccc(SC(F)F)cc1)C(N)=O (configuration not stated) | 31 | 36 | -3 | 11 | 47* | 29
CC(OC(=O)c1ccc(O)cc1)C(=O)Nc1ccc(Oc2ccccc2)cc1 (configuration not stated) | 49* | 13 | -4 | 3 | 23 | 11
COc1cccc(CN(C)C(=O)c2cccc(S(=O)(=O)N3CCN(c4ccc(F)cc4)CC3)c2)c1OC | 30 | 36 | -4 | 3 | 35* | 13
Cc1cc(C(=O)N/N=C/c2ccc(O)c([N+](=O)[O-])c2)n[nH]1 | -10 | 60* | -3 | 1 | 1 | -9
COC(=O)C1=C(C)N(Cc2cccnc2)C(=O)C1 | -1 | 14 | -4 | 11 | -7 | -11
COC(=O)c1sccc1N/N=C/c1cccc(OC)c1O | 16 | 64 | -1 | 6 | -11 | -11
Nc1nonc1-n1nnc(C(=O)N/N=C/c2cc(Br)cs2)c1-c1ccccc1 | 1 | 51* | -9 | 41* | 1 | 1
Nc1nc(CSc2nc3ccccc3s2)nc(Nc2ccccc2)n1 | nt | 92* | nt | nt | -30 | 60*
C=CCN1C(=O)C2(NNc3ccccc3O2)c2ccccc21 (configuration not stated) | 6 | 7 | 1 | 1 | 32* | 30
CCC(C)(C)c1ccc2c(c1)C(=O)c1ccccc1C2=O | 3 | 8 | 1 | 4 | -26 | -30
CCCn1nnnc1-c1cccc(Cl)c1 | 4 | 16 | -8 | 12 | -6 | -13
CC12CC3CC(C1)CC(C(=O)NNC(=O)c1ccncc1)(C3)C2 | 1 | 7 | -3 | 3 | 5 | 8
Cc1onc(-c2ccccc2)c1C(=O)NNC(=S)NC(=O)c1ccc(Br)cc1 | -10 | 6 | 7 | 1 | -2 | -12
SMILES | TAAR1 antagonist | OX1R antag-1 | GalR3 antagonist | TAAR1 agonist | CHO parental Ca | OX1R antag-2
Cn1c(Sc2ccc(C(=O)O)cc2[N+](=O)[O-])nnc1-c1ccccc1 | -8 | 57* | -5 | 12 | 0 | -6
COc1ccc(N2C(=O)CSC23C(=O)N2CCCc4cccc3c42)cc1 (configuration not stated) | 7 | 6 | -3 | 2 | 4 | -12
CCCC(=O)OCCNc1cc(SCc2ccco2)c2nonc2c1[N+](=O)[O-] | 3 | 68* | 0 | -1 | -14 | -19
O=C(NCC1CCCO1)c1ccccc1S(=O)(=O)c1ccc([N+](=O)[O-])cc1 (configuration not stated) | 9 | 76* | -7 | 2 | -5 | 2
Cc1ccc(C(=O)N2CCN(c3ccc(NC(=O)COc4ccccc4C)cc3)CC2)cc1 | 55* | 4 | -12 | 9 | -3 | 4
CC1CCC(C(C)C)C(OC(=O)Cn2c(-c3ccccc3)[n+](C)c3ccccc32)C1 (configuration not stated) | 29 | 7 | 1 | 8 | 42*! | 25
Cc1cc(C)n(Cc2ccc(NC(=O)c3ccc(COc4ccccc4Br)cc3)cc2)n1 | 49* | 24 | 5 | 5 | 14 | -2
Cn1c(CSc2nc3ccccc3s2)nc2ccccc21 | 9 | 41* | -4 | 15 | -15 | -13
CCCN1C(=O)c2cc(C(=O)NC3CCCCCC3)ccc2C1O (configuration not stated) | 12 | 16 | -2 | 1 | -11 | -10
C=CCN1C(=O)S/C(=C/c2ccc(Sc3nc4ccccc4[nH]3)o2)C1=O | 39 | 41 | -5 | 18 | 27 | 47*
COc1cccc(CN(Cc2ccccc2F)S(=O)(=O)c2ccc(S(=O)(=O)NCc3ccccc3)cc2)c1 | 34 | 31 | -2 | 4 | -12 | 5
NC1=C(Br)C(=O)c2ccccc2C1=O | -25 | 72* | 1 | 1 | -12 | -6
COc1cc(C(=O)COC(=O)C2CC2(Cl)Cl)cc(OC)c1OC (configuration not stated) | 0 | 14 | -6 | 3 | -20 | -25
CCN=C(Nc1ccc2c(c1)OCO2)SC1CC(=O)N(c2ccc(OC)cc2)C1=O (configuration not stated) | 50* | 12 | -1 | 13 | -1 | -9
COc1ccc(/C(O)=C2/C(=O)C(=O)N(CCN3CCOCC3)C2c2ccccn2)cc1 (configuration not stated) | 3 | 68* | -3 | 0 | -3 | -6
N=c1n(Cc2ccccc2)c2ccccc2n1CC(O)COc1ccc(Cl)cc1Cl (configuration not stated) | 23 | nt | -6 | 47* | nt | nt

Screening data from PubChem.
